# According to ChEMBL document CHEMBL3588845, “Protozoan Parasite Growth Inhibitors Discovered by Cross-Screening Yield Potent Scaffolds for Lead Discovery” (J Med Chem, 2015):
# pEC50: −log10 of the molar value.
# Test system: Leishmania major
# Assay: Antiparasite activity against Leishmania major promastigotes assessed as growth inhibition incubated for 44 hrs by alamar blue dye based fluorescence assay
# Type: functional, organism-based
# Conditions: not given
row,SMILES,pEC50
1,Fc1cccc(COc2ccc(Nc3nccc4ccc(-c5cccc(N6CCOCC6)c5)cc34)cc2Cl)c1,< 4.82
2,Fc1cccc(COc2ccc(Nc3nccc4cc(-c5cccc(N6CCOCC6)c5)ccc34)cc2Cl)c1,< 4.82
3,CN1CCN(S(=O)(=O)c2ccc(-c3ccc4c(Nc5ccc(OCc6cccc(F)c6)c(Cl)c5)cnnc4c3)cc2)CC1,5.24
4,CN1CCCN(S(=O)(=O)c2ccc(-c3ccc4c(Nc5ccc(OCc6cccc(F)c6)c(Cl)c5)cnnc4c3)cc2)CC1,5.19
5,Fc1cccc(COc2ccc(Nc3nncc4ccc(-c5cccc(N6CCOCC6)c5)cc34)cc2Cl)c1,< 4.82
6,Fc1cccc(COc2ccc(Nc3nncc4cc(-c5cccc(N6CCOCC6)c5)ccc34)cc2Cl)c1,< 4.82
7,O=S(=O)(c1ccc(-c2ccc3cnnc(Nc4ccc(OCc5ccccc5)c(Cl)c4)c3c2)cc1)N1CCOCC1,< 5.47

# Test system: Trypanosoma brucei
# Assay: Antiparasite activity against Trypanosoma brucei 427 assessed as growth inhibition at 5 uM incubated for 48 hrs by PrestoBlue based fluorescence assay
# Type: functional
# Conditions: Trypanosoma brucei, 427, 48 h; read-out: GI
row,SMILES,inhibition of growth at 5 µM [%]
1,Fc1cccc(COc2ccc(Nc3nccc4ccc(-c5cccc(N6CCOCC6)c5)cc34)cc2Cl)c1,0.1
2,Fc1cccc(COc2ccc(Nc3nccc4cc(-c5cccc(N6CCOCC6)c5)ccc34)cc2Cl)c1,12

# Test system: Trypanosoma brucei
# Assay: Antiparasite activity against Trypanosoma brucei 427 assessed as growth inhibition incubated for 48 hrs by PrestoBlue based fluorescence assay
# Type: functional, organism-based
# Conditions: Trypanosoma brucei, 427, 48 h
row,SMILES,pEC50
1,CN1CCN(S(=O)(=O)c2ccc(-c3ccc4c(Nc5ccc(OCc6cccc(F)c6)c(Cl)c5)cnnc4c3)cc2)CC1,6.00
2,CN1CCCN(S(=O)(=O)c2ccc(-c3ccc4c(Nc5ccc(OCc6cccc(F)c6)c(Cl)c5)cnnc4c3)cc2)CC1,6.68
3,Fc1cccc(COc2ccc(Nc3nncc4ccc(-c5cccc(N6CCOCC6)c5)cc34)cc2Cl)c1,6.54
4,Fc1cccc(COc2ccc(Nc3nncc4cc(-c5cccc(N6CCOCC6)c5)ccc34)cc2Cl)c1,5.85
5,O=S(=O)(c1ccc(-c2ccc3cnnc(Nc4ccc(OCc5ccccc5)c(Cl)c4)c3c2)cc1)N1CCOCC1,6.07

# Test system: Trypanosoma cruzi
# Assay: Antiparasite activity against Trypanosoma cruzi Tulahuen expressing beta-galactosidase assessed as growth inhibition incubated for 96 hrs by CPRG dye based assay
# Type: functional, organism-based
# Conditions: not given
row,SMILES,pEC50
1,Fc1cccc(COc2ccc(Nc3nccc4ccc(-c5cccc(N6CCOCC6)c5)cc34)cc2Cl)c1,< 4.30
2,Fc1cccc(COc2ccc(Nc3nccc4cc(-c5cccc(N6CCOCC6)c5)ccc34)cc2Cl)c1,< 4.30
3,CN1CCN(S(=O)(=O)c2ccc(-c3ccc4c(Nc5ccc(OCc6cccc(F)c6)c(Cl)c5)cnnc4c3)cc2)CC1,5.51
4,CN1CCCN(S(=O)(=O)c2ccc(-c3ccc4c(Nc5ccc(OCc6cccc(F)c6)c(Cl)c5)cnnc4c3)cc2)CC1,4.31
5,Fc1cccc(COc2ccc(Nc3nncc4ccc(-c5cccc(N6CCOCC6)c5)cc34)cc2Cl)c1,< 4.30
6,Fc1cccc(COc2ccc(Nc3nncc4cc(-c5cccc(N6CCOCC6)c5)ccc34)cc2Cl)c1,< 4.30
7,O=S(=O)(c1ccc(-c2ccc3cnnc(Nc4ccc(OCc5ccccc5)c(Cl)c4)c3c2)cc1)N1CCOCC1,< 4.30

# Test system: not listed separately
# Assay: Aqueous solubility of the compound
# Type: physicochemical
# Conditions: buffer
# Summary of the method: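 Aqueous solubility measured as thermodynamic solubility.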
row,SMILES,solubility [µM]
1,CN1CCCN(S(=O)(=O)c2ccc(-c3ccc4c(Nc5ccc(OCc6cccc(F)c6)c(Cl)c5)cnnc4c3)cc2)CC1,< 1

# Test system: Plasmodium falciparum
# Assay: Antiparasite activity against drug resistant Plasmodium falciparum C235 assessed as growth inhibition incubated for 72 hrs by SYBR green fluorescence assay
# Type: functional, organism-based
# Conditions: C235, 72 h
row,SMILES,pEC50
1,Fc1cccc(COc2ccc(Nc3nccc4ccc(-c5cccc(N6CCOCC6)c5)cc34)cc2Cl)c1,5.21
2,Fc1cccc(COc2ccc(Nc3nccc4cc(-c5cccc(N6CCOCC6)c5)ccc34)cc2Cl)c1,5.33
3,CN1CCN(S(=O)(=O)c2ccc(-c3ccc4c(Nc5ccc(OCc6cccc(F)c6)c(Cl)c5)cnnc4c3)cc2)CC1,7.60
4,CN1CCCN(S(=O)(=O)c2ccc(-c3ccc4c(Nc5ccc(OCc6cccc(F)c6)c(Cl)c5)cnnc4c3)cc2)CC1,8.30
5,Fc1cccc(COc2ccc(Nc3nncc4ccc(-c5cccc(N6CCOCC6)c5)cc34)cc2Cl)c1,6.40
6,Fc1cccc(COc2ccc(Nc3nncc4cc(-c5cccc(N6CCOCC6)c5)ccc34)cc2Cl)c1,6.47
7,O=S(=O)(c1ccc(-c2ccc3cnnc(Nc4ccc(OCc5ccccc5)c(Cl)c4)c3c2)cc1)N1CCOCC1,5.92

# Test system: not listed separately
# Assay: Toxicity against human HepG2 cells incubated for 48 hrs by MTT assay
# Type: cell-based
# Conditions: read-out: TC50
row,SMILES,CC50 at 48 h [µM]
1,Fc1cccc(COc2ccc(Nc3nccc4ccc(-c5cccc(N6CCOCC6)c5)cc34)cc2Cl)c1,> 28
2,Fc1cccc(COc2ccc(Nc3nccc4cc(-c5cccc(N6CCOCC6)c5)ccc34)cc2Cl)c1,> 28
3,CN1CCN(S(=O)(=O)c2ccc(-c3ccc4c(Nc5ccc(OCc6cccc(F)c6)c(Cl)c5)cnnc4c3)cc2)CC1,> 15
4,CN1CCCN(S(=O)(=O)c2ccc(-c3ccc4c(Nc5ccc(OCc6cccc(F)c6)c(Cl)c5)cnnc4c3)cc2)CC1,15
5,Fc1cccc(COc2ccc(Nc3nncc4ccc(-c5cccc(N6CCOCC6)c5)cc34)cc2Cl)c1,> 15
6,Fc1cccc(COc2ccc(Nc3nncc4cc(-c5cccc(N6CCOCC6)c5)ccc34)cc2Cl)c1,> 15
7,O=S(=O)(c1ccc(-c2ccc3cnnc(Nc4ccc(OCc5ccccc5)c(Cl)c4)c3c2)cc1)N1CCOCC1,> 5.2

# Test system: Hepatocyte
# Assay: Intrinsic clearance in rat hepatocytes assessed per 10^6 cells
# Type: ADME, cell-based
# Conditions: not given
row,SMILES,CLH [µL/min]
1,CN1CCCN(S(=O)(=O)c2ccc(-c3ccc4c(Nc5ccc(OCc6cccc(F)c6)c(Cl)c5)cnnc4c3)cc2)CC1,36.72

# Test system: not listed separately
# Assay: Protein binding in plasma (unknown origin) assessed as fraction unbound
# Type: ADME, cell-free
# Conditions: not given
row,SMILES,Fu [%]
1,CN1CCCN(S(=O)(=O)c2ccc(-c3ccc4c(Nc5ccc(OCc6cccc(F)c6)c(Cl)c5)cnnc4c3)cc2)CC1,< 1

# Test system: Plasmodium falciparum
# Assay: Antiparasite activity against Plasmodium falciparum D6 assessed as growth inhibition incubated for 72 hrs by SYBR green fluorescence assay
# Type: functional, organism-based
# Conditions: D6, 72 h
row,SMILES,pEC50
1,Fc1cccc(COc2ccc(Nc3nccc4ccc(-c5cccc(N6CCOCC6)c5)cc34)cc2Cl)c1,5.59
2,Fc1cccc(COc2ccc(Nc3nccc4cc(-c5cccc(N6CCOCC6)c5)ccc34)cc2Cl)c1,5.55
3,CN1CCN(S(=O)(=O)c2ccc(-c3ccc4c(Nc5ccc(OCc6cccc(F)c6)c(Cl)c5)cnnc4c3)cc2)CC1,7.85
4,CN1CCCN(S(=O)(=O)c2ccc(-c3ccc4c(Nc5ccc(OCc6cccc(F)c6)c(Cl)c5)cnnc4c3)cc2)CC1,8.52
5,Fc1cccc(COc2ccc(Nc3nncc4ccc(-c5cccc(N6CCOCC6)c5)cc34)cc2Cl)c1,6.96
6,Fc1cccc(COc2ccc(Nc3nncc4cc(-c5cccc(N6CCOCC6)c5)ccc34)cc2Cl)c1,6.62
7,O=S(=O)(c1ccc(-c2ccc3cnnc(Nc4ccc(OCc5ccccc5)c(Cl)c4)c3c2)cc1)N1CCOCC1,6.27

# Test system: Leishmania major
# Assay: Antiparasite activity against luciferase-expressing Leishmania major amastigotes isolated from infected in mouse RAW264.7 cells assessed as growth inhibition incubated for 96 hrs by luciferase reporter gene assay
# Type: functional, organism-based
# Conditions: RAW264.7, 96 h
row,SMILES,pEC50
1,Fc1cccc(COc2ccc(Nc3nccc4ccc(-c5cccc(N6CCOCC6)c5)cc34)cc2Cl)c1,5.22
2,Fc1cccc(COc2ccc(Nc3nccc4cc(-c5cccc(N6CCOCC6)c5)ccc34)cc2Cl)c1,5.66
3,CN1CCN(S(=O)(=O)c2ccc(-c3ccc4c(Nc5ccc(OCc6cccc(F)c6)c(Cl)c5)cnnc4c3)cc2)CC1,5.70
4,CN1CCCN(S(=O)(=O)c2ccc(-c3ccc4c(Nc5ccc(OCc6cccc(F)c6)c(Cl)c5)cnnc4c3)cc2)CC1,6.62
5,Fc1cccc(COc2ccc(Nc3nncc4ccc(-c5cccc(N6CCOCC6)c5)cc34)cc2Cl)c1,5.77
6,Fc1cccc(COc2ccc(Nc3nncc4cc(-c5cccc(N6CCOCC6)c5)ccc34)cc2Cl)c1,5.66
7,O=S(=O)(c1ccc(-c2ccc3cnnc(Nc4ccc(OCc5ccccc5)c(Cl)c4)c3c2)cc1)N1CCOCC1,< 5.40

# Test system: Plasmodium falciparum
# Assay: Antiparasite activity against drug resistant Plasmodium falciparum W2 assessed as growth inhibition incubated for 72 hrs by SYBR green fluorescence assay
# Type: functional, organism-based
# Conditions: W2, 72 h
row,SMILES,pEC50
1,Fc1cccc(COc2ccc(Nc3nccc4ccc(-c5cccc(N6CCOCC6)c5)cc34)cc2Cl)c1,4.72
2,Fc1cccc(COc2ccc(Nc3nccc4cc(-c5cccc(N6CCOCC6)c5)ccc34)cc2Cl)c1,4.72
3,CN1CCN(S(=O)(=O)c2ccc(-c3ccc4c(Nc5ccc(OCc6cccc(F)c6)c(Cl)c5)cnnc4c3)cc2)CC1,7.26
4,CN1CCCN(S(=O)(=O)c2ccc(-c3ccc4c(Nc5ccc(OCc6cccc(F)c6)c(Cl)c5)cnnc4c3)cc2)CC1,7.89
5,Fc1cccc(COc2ccc(Nc3nncc4ccc(-c5cccc(N6CCOCC6)c5)cc34)cc2Cl)c1,6.21
6,Fc1cccc(COc2ccc(Nc3nncc4cc(-c5cccc(N6CCOCC6)c5)ccc34)cc2Cl)c1,6.21
7,O=S(=O)(c1ccc(-c2ccc3cnnc(Nc4ccc(OCc5ccccc5)c(Cl)c4)c3c2)cc1)N1CCOCC1,5.77
